Measurements reported in ChEMBL document CHEMBL4342485, “Discovery of Potent Benzolactam IRAK4 Inhibitors with Robust in Vivo Activity” (ACS Med Chem Lett, 2020).
pIC50, pKi: −log10 of the molar value. Activity calls are given as the source filed them. No cut-off for these calls is given here.

How the values were obtained:
[1] = Clearance in mouse plasma at 1 mg/kg, iv or po; type: ADME, organism-based
[2] = Protein binding in cynomolgus monkey plasma at 5 uM incubated for 6 hrs by red equilibrium dialysis based LC-MS/MS analysis; type: ADME, cell-free, Macaca fascicularis; details: read-out: PPB (converted)
[3] = Protein binding in human plasma at 5 uM incubated for 6 hrs by red equilibrium dialysis based LC-MS/MS analysis; type: ADME, cell-free
[4] = Volume of distribution at steady state in cynomolgus monkey at 1 mg/kg, iv or po; type: ADME, organism-based, Macaca fascicularis; details: in vivo, read-out: Vdss
[5] = Volume of distribution at steady state in mouse at 1 mg/kg, iv or po; type: ADME, organism-based; details: in vivo, read-out: Vdss
[6] = test system: Mus musculus; assay: In vivo inhibition of IRAK4 in R848-induced C57BL/6 mouse assessed as IFN alpha levels at 3.7 mg/kg, po administered as nanosuspension at 1 hr prior to R848 challenge and measured after 1 hr by ELISA relative to control; type: functional; set-up: scale not given: the % may be the effect or the level left
Procedure, shortened: (§1)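 C57 black 6 mice were given vehicle or compound as a nanosuspension in MCT (0.5% methyl-cellulose/0.2% tween-80) across a dose range, 1 h before TLR7/8 agonist R848 (resiquimod) stimulation. Blood was drawn 1 h after R848, which is 2 h after compound. Plasma IFNα was measured by ELISA against vehicle-treated, R848-stimulated animals. Plasma drug levels were taken at the same time.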

[7] = Oral bioavailability in rat at 1 mg/kg; type: ADME, organism-based; details: in vivo
[8] = test system: Mus musculus; assay: In vivo inhibition of IRAK4 in R848-induced C57BL/6 mouse assessed as IFN alpha levels at 11.1 mg/kg, po administered as nanosuspension at 1 hr prior to R848 challenge and measured after 1 hr by ELISA relative to control; type: functional; set-up: scale not given: the % may be the effect or the level left; procedure, shortened: as §1
[9] = Half life in mouse at 1 mg/kg, iv or po; type: ADME, organism-based; details: in vivo
[10] = Clearance in cynomolgus monkey plasma at 1 mg/kg, iv or po; type: ADME, organism-based, Macaca fascicularis
[11] = Half life in cynomolgus monkey at 1 mg/kg, iv or po; type: ADME, organism-based, Macaca fascicularis; details: in vivo
[12] = AUC (infinity) in mouse at 1 mg/kg, iv or po; type: ADME, organism-based; details: in vivo
[13] = test system: Mus musculus; assay: In vivo inhibition of IRAK4 in R848-induced C57BL/6 mouse assessed as inhibition of TNF alpha secretion at 3 mg/kg, po administered as nanosuspension at 1 hr prior to R848 challenge and measured after 1 hr by ELISA; type: functional, organism-based
Procedure, shortened: (§2)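 C57 black 6 mice dosed with vehicle or nanosuspension in 0.5% methyl-cellulose/0.2% tween-80 across a dose range 1 h before stimulation with TLR7/8 agonist R848; blood sampled 1 h after R848 (2 h post-dose). Plasma IFNα, IL-6 and TNFα measured, IFNα by ELISA; compound plasma levels also determined.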

[14] = target: T1, Interleukin-1 receptor-associated kinase 4 (Homo sapiens, UniProt Q9NWZ3); assay: Inhibition of recombinant full-length N-terminal His6-tagged human IRAK4 expressed in baculovirus expression system using H-KKARFSRFAGSSPSQSSMVAR peptide as substrate after 90 mins by fluorescence polarisation assay
T1 sequence (Q9NWZ3 whole entry): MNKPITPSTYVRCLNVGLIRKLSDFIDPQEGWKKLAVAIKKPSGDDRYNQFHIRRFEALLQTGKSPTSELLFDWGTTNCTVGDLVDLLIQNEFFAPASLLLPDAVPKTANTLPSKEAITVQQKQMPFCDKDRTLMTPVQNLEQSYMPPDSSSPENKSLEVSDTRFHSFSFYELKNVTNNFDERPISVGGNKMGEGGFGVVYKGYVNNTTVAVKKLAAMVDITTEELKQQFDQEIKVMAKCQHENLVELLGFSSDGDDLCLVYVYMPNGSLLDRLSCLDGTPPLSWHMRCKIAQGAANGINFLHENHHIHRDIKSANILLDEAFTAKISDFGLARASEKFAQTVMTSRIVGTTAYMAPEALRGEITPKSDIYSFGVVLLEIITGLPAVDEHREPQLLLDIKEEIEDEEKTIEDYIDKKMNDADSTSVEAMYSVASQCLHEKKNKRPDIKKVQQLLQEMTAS

[15] = Protein binding in mouse plasma at 5 uM incubated for 6 hrs by red equilibrium dialysis based LC-MS/MS analysis; type: ADME, cell-free; details: read-out: PPB (converted)
[16] = Protein binding in rat plasma at 5 uM incubated for 6 hrs by red equilibrium dialysis based LC-MS/MS analysis; type: ADME, cell-free; details: read-out: PPB (converted)
[17] = AUC (infinity) in cynomolgus monkey at 1 mg/kg, iv or po; type: ADME, organism-based, Macaca fascicularis; details: in vivo
Procedure, shortened: (§3)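 Separate intravenous and oral PK studies, each dosed at 1 mg/kg. Plasma AUC was extrapolated to infinity and reported in µM*h. Half-life and oral bioavailability were derived from the same studies.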

[18] = Half life in rat at 1 mg/kg, iv or po; type: ADME, organism-based; details: in vivo
[19] = test system: Mus musculus; assay: In vivo inhibition of IRAK4 in R848-induced po dosed C57BL/6 mouse assessed as inhibition of IFN alpha secretion administered as nanosuspension at 1 hr prior to R848 challenge and measured after 1 hr by ELISA; type: functional, organism-based; procedure, shortened: as §2
[20] = AUC (infinity) in rat at 1 mg/kg, iv or po; type: ADME, organism-based; details: in vivo; procedure, shortened: as §3
[21] = Volume of distribution at steady state in dog at 1 mg/kg, iv or po; type: ADME, organism-based, Canis lupus familiaris; details: in vivo, read-out: Vdss
[22] = target: T1, Interleukin-1 receptor-associated kinase 4
[23] = test system: Mus musculus; assay: In vivo inhibition of IRAK4 in R848-induced C57BL/6 mouse assessed as IFN alpha levels at 1.2 mg/kg, po administered as nanosuspension at 1 hr prior to R848 challenge and measured after 1 hr by ELISA relative to control; type: functional; set-up: scale not given: the % may be the effect or the level left; procedure, shortened: as §1
[24] = Volume of distribution at steady state in rat at 1 mg/kg, iv or po; type: ADME, organism-based; details: in vivo, read-out: Vdss
[25] = Clearance in dog plasma at 1 mg/kg, iv or po; type: ADME, organism-based, Canis lupus familiaris
[26] = Half life in dog at 1 mg/kg, iv or po; type: ADME, organism-based, Canis lupus familiaris; details: in vivo
[27] = Apparent permeability across apical to basolateral side in dog MDCKI cells at 10 uM measured after 60 to 180 mins by lucifer yellow dye based LC-MS/MS analysis; type: ADME, cell-based, Canis lupus familiaris; details: MDCK
Procedure, shortened: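 Apical-to-basolateral permeability measured in Madin–Darby canine kidney (MDCK) cell monolayers; reported in ×10–6 cm/s.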

[28] = Clearance in rat plasma at 1 mg/kg, iv or po; type: ADME, organism-based
[29] = test system: Mus musculus; assay: In vivo inhibition of IRAK4 in R848-induced po dosed C57BL/6 mouse assessed as inhibition of TNFalpha secretion administered as nanosuspension at 1 hr prior to R848 challenge and measured after 1 hr by ELISA; type: functional, organism-based; procedure, shortened: as §2
[30] = Oral bioavailability in dog at 1 mg/kg; type: ADME, organism-based, Canis lupus familiaris; details: in vivo
[31] = Protein binding in dog plasma at 5 uM incubated for 6 hrs by red equilibrium dialysis based LC-MS/MS analysis; type: ADME, cell-free, Canis lupus familiaris; details: read-out: PPB (converted)
[32] = test system: Mus musculus; assay: In vivo inhibition of IRAK4 in R848-induced po dosed C57BL/6 mouse assessed as inhibition of IL-6 secretion administered as nanosuspension at 1 hr prior to R848 challenge and measured after 1 hr by ELISA; type: functional, organism-based; procedure, shortened: as §2
[33] = Oral bioavailability in cynomolgus monkey at 1 mg/kg; type: ADME, organism-based, Macaca fascicularis; details: in vivo
[34] = test system: Mus musculus; assay: In vivo inhibition of IRAK4 in R848-induced C57BL/6 mouse assessed as IL6 level at 100 mg/kg, po administered as nanosuspension at 1 hr prior to R848 challenge and measured after 1 hr by ELISA relative to control; type: functional; set-up: scale not given: the % may be the effect or the level left
Procedure, shortened: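 C57 black 6 mice were pretreated with vehicle or a compound nanosuspension in 0.5% methyl-cellulose/0.2% tween-80 over a dose range, 1 h before R848 stimulation. Blood was sampled 1 h post-R848, and IL-6 and TNFα levels were compared with vehicle-treated, R848-stimulated mice.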

[35] = test system: Mus musculus; assay: In vivo inhibition of IRAK4 in R848-induced C57BL/6 mouse assessed as IFN alpha levels at 33.3 mg/kg, po administered as nanosuspension at 1 hr prior to R848 challenge and measured after 1 hr by ELISA relative to control; type: functional; set-up: scale not given: the % may be the effect or the level left; procedure, shortened: as §1
[36] = Oral bioavailability in mouse at 1 mg/kg; type: ADME, organism-based; details: in vivo
[37] = AUC (infinity) in dog at 1 mg/kg, iv or po; type: ADME, organism-based, Canis lupus familiaris; details: in vivo; procedure, shortened: as §3

## CC(C)(O)[C@H](F)CN1Cc2cc(NC(=O)c3cnn4cccnc34)c(N3CCOCC3)cc2C1=O
[1]
  clearance: 29 mL/min/kg
[2]
  fraction unbound at 6 h, 5 µM: 0.332
[3]
  PPB: 72.4%
[4]
  Vd: 3.7 L/kg
[5]
  Vd: 2.2 L/kg
[6]
  Activity: -24%
[7]
  bioavailability: 31%
[8]
  Activity: -45%
[9]
  half-life: 1.9 h
[10]
  clearance: 15.8 mL/min/kg
[11]
  half-life: 5.4 h
[12]
  AUC(0-inf): 1.2 µM·h
[13]
  inhibition: Active
[14]
  pKi: 8.85
[15]
  fraction unbound at 6 h, 5 µM: 0.058
[16]
  fraction unbound at 6 h, 5 µM: 0.086
[17]
  AUC(0-inf): 2.2 µM·h
[18]
  half-life: 1.6 h
[19]
  inhibition: Dose-dependent effect
[20]
  AUC(0-inf): 3.8 µM·h
[21]
  Vd: 3.7 L/kg
[22]
  pIC50: 6.72
[23]
  Activity: -12%
[24]
  Vd: 0.95 L/kg
[25]
  clearance: 11.3 mL/min/kg
[26]
  half-life: 4.1 h
[27]
  Papp A→B at 10 µM: 9.1 to 9.2 ×10⁻⁶ cm/s
[28]
  clearance: 9.2 mL/min/kg
[29]
  inhibition: Dose-dependent effect
[30]
  bioavailability: 109%
[31]
  fraction unbound at 6 h, 5 µM: 0.224
[32]
  inhibition: Dose-dependent effect
[33]
  bioavailability: 47%
[34]
  Activity: -64%
[35]
  Activity: -53%
[36]
  bioavailability: 34%
[37]
  AUC(0-inf): 3.1 µM·h
